Data set [1] in a line: Toxicity in C57BL/6 mouse assessed as clinical abnormalities at 20 to 120 mg/kg, ip administered for 4 days. The format is organism-based. To be noted: in vivo, 96 h.
A short description of data set [2]: Unbound drug level in brain of twitcher mouse model of Krabbe's disease at 90 mg/kg,ip administered once daily for 20 days measured 1 hr post-last dose. The format is ADME, organism-based. The settings on record: in vivo. The procedure, abridged: (§1)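 Twitcher mice dosed i.p. once daily for 20 days, sacrificed 1 h after last dose (day 20); drug measured in plasma and brain; unbound levels from unbound fractions (mean of two technical replicates); N = 3 males + 3 females per group.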

The target in data set [3] is T1, Acid ceramidase (Homo sapiens) (UniProt Q13510).
T1 sequence (whole entry): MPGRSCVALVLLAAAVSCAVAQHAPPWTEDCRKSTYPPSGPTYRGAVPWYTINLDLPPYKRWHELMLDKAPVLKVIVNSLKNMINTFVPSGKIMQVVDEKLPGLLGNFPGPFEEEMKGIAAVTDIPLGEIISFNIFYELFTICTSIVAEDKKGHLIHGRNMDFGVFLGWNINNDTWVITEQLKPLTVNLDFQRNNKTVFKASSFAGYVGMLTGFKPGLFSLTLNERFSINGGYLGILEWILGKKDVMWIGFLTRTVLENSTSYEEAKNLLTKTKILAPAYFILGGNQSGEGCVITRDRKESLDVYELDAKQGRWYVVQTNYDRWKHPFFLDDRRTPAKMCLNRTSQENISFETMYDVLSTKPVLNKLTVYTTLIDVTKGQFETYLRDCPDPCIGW
The data set can be described thus: Inhibition of acid ceramidase in human SH-SY5Y cells assessed as increase in intracellular accumulation of Cer (d18:1/16:0) at 10 uM measured up to 6 hrs by LC/MS analysis. The format is cell-based. A digest of the protocol: (§2)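 Human neuroblastoma SH-SY5Y cells incubated with compound at 10 μM for 30 min, 1 h, 3 h and 6 h; AC activity by LC/MS-based activity assay; Cer (d18:0/16:0), Cer (d18:1/16:0), sphingosine, SM (d18:1/16:0) and HexCer (d18:1/16:0) quantified by LC/MS.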

Data set [4] in a line: Unbound plasma concentration in twitcher mouse model of Krabbe's disease at 90 mg/kg, ip administered once daily for 20 days measured 1 hr post-last dose. The format is ADME, organism-based. To be noted: in vivo. The procedure, abridged:
as §1

A short description of data set [5]: Ratio of unbound drug level in brain of C57BL/6J/129SvEV mouse model of Gaucher's disease at 90 mg/kg, ip administered once daily for 14 days measured 1 hr post-last dose to EC50 for inhibition of acid ceramidase in Krabbe's disease patient-derived primary fibroblasts. The format is organism-based. The settings on record: in vivo. The procedure, abridged: (§3)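 Gaucher-model 4L;C* mice (N = 4–8, mixed sexes) got 30 or 90 mg kg–1 i.p. once daily for 14 days from postnatal day 5 and were sacrificed 1 h after the day-14 dose. Compound levels were measured in plasma and brain, and unbound brain level came from brain fraction unbound (two technical replicates). The reference EC50 was from Krabbe patient primary fibroblasts incubated 2 h across concentrations (two independent experiments, duplicates).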

The target in data set [6] is T2, Lysosomal acid glucosylceramidase (Homo sapiens) (UniProt P04062).
T2 sequence (whole entry): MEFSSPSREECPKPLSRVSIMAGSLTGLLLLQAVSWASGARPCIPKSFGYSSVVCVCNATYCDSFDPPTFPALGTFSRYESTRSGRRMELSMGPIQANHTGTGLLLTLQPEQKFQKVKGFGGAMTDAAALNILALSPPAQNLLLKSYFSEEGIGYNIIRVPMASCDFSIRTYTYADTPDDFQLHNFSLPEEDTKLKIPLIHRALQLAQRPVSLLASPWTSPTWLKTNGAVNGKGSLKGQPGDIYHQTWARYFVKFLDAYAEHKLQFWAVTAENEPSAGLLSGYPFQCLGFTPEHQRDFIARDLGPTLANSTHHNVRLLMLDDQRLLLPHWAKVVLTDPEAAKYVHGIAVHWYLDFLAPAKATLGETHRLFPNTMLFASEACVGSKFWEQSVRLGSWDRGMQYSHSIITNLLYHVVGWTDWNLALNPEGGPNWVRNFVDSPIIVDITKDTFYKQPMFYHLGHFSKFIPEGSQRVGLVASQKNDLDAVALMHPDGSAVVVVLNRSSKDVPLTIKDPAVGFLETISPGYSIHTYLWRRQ
Briefly: Inhibition of human full length GCase at 1 to 10 uM using 4-MUG as fluorogenic substrate incubated for 15 mins by fluorescence based assay.

A short description of data set [7]: Unbound drug level in brain of C57BL/6J/129SvEV mouse model of Gaucher's disease at 30 mg/kg, ip administered once daily for 14 days measured 1 hr post-last dose. The format is ADME, organism-based. The settings on record: in vivo. A digest of the protocol:
(§4)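 4L;C* mice dosed i.p. once daily for 14 days, killed 1 h after last dose (day 14); plasma and brain drug levels measured; unbound concentrations from plasma and brain unbound fractions (mean of two technical replicates); N = 4–8, mixed sexes.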

The target of data set [8] is T1, Acid ceramidase (Homo sapiens). The data set can be described thus: Inhibition of acid ceramidase in human SH-SY5Y cells using N-lauroyl ceramide as substrate measured after 3 hrs by LC/MS analysis. The format is cell-based. The procedure, abridged: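 SH-SY5Y neuroblastoma cells exposed 3 h to 1, 2.5, 5 and 10 μM; AC activity by LC/MS-based assay; ceramide species, sphingosine, SM and HexCer (d18:1/16:0) quantified by LC/MS; means ± S.E.M. of at least six determinations, experiment repeated twice.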

Data set [9] is described as follows: Unbound plasma concentration in C57BL/6J/129SvEV mouse model of Gaucher's disease at 30 mg/kg, ip administered once daily for 14 days measured 1 hr post last dose. The format is ADME, organism-based. To be noted: in vivo. The procedure, abridged:
as §4

Data set [10] concerns the target T3, Monoglyceride lipase (Homo sapiens) (UniProt Q99685).
T3 sequence (whole entry): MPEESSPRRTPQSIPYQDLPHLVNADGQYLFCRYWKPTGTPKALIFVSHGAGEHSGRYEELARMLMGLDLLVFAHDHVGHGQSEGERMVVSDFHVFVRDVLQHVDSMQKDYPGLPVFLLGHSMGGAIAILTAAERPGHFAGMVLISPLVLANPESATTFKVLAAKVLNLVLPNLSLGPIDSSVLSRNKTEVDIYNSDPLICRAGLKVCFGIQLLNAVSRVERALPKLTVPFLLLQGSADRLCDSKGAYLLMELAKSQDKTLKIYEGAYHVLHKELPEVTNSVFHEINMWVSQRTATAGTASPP
The data set can be described thus: Inhibition of recombinant human MAGL at 1 to 10 uM using 4-nitrophenylacetate as substrate preincubated for 5 mins followed by substrate addition and measured after 10 mins by colorimetric method.

Data set [11] deals with T1, Acid ceramidase (Homo sapiens). Briefly: Inhibition of acid ceramidase in human SH-SY5Y cells assessed as decrease in sphingosine level at 10 uM measured up to 6 hrs by LC/MS analysis. The format is cell-based. A digest of the protocol:
as §2

Data set [12] in a line: Unbound drug level in brain of twitcher mouse model of Krabbe's disease at 30 mg/kg,ip administered once daily for 20 days measured 1 hr post-last dose. The format is ADME, organism-based. The settings on record: in vivo. The procedure, abridged:
as §1

Data set [13] is described as follows: Ratio of unbound drug level in brain of C57BL/6J/129SvEV mouse model of Gaucher's disease at 30 mg/kg, ip administered once daily for 14 days measured 1 hr post-last dose to EC50 for inhibition of acid ceramidase in Krabbe's disease patient-derived primary fibroblasts. The format is organism-based. The settings on record: in vivo. The procedure, abridged: as §3

Data set [14] deals with T1, Acid ceramidase (Homo sapiens). The data set can be described thus: Inhibition of acid ceramidase in human SH-SY5Y cells assessed as increase in intracellular accumulation of Cer (d18:0/16:0) at 10 uM measured up to 6 hrs by LC/MS analysis. The format is cell-based. The procedure, abridged: as §2

Calls of active or inactive are those of the source. The calls are words filed in the database; no cut-off is given here.

For `CC(C)CNC(=O)n1c(=O)oc2cc(C3CCN(C)CC3)ccc21`, in data set [1], the Activity entry is given as “Non-Toxic”. Besides, the “Drug uptake(free)” value in data set [2] amounted to 2.15 µM; in [7], 0.77 µM; in data set [12], 0.8 µM. For the same compound, the inhibition result in [3], in data set [11] and in data set [14] was “Active” throughout. For the same compound, the figures for the “Cp(f)” value in data set [4] and in data set [9] were 520 nM and 420 nM, respectively. Further, the Ratio in data set [5] is given as 6.4; in data set [13] it was 1.9. In addition, the inhibition entry in data set [6] and in data set [10] was “inactive” in each case. Besides, the inhibition entry in data set [8] was “Dose-dependent effect”.
